This is a sample that favours compounds with a hit; in the whole collection about 12% have one here.
L major viab = reduces viability of Leishmania major promastigotes; 200,000 tested, 9% active; resazurin fluorescence viability; inhibition, % at 10 µM; in the data active means inhibition above about 50%;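 further: promastigotes grown with compound for 44 hours at 28 °C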
Diaph inh CS = diaphorase inhibition or chemical oxidation counter-screen | diaphorase resazurin-to-resorufin fluorescence, NADH, 16 min; bacterial (C. kluyveri) enzyme, not human | inhibition, % at 20 µM | 190,000 tested, 0.69% active;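 active means primary screen inhibition at 20 µM above a set limit, cut at about 50% in these data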;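 further: plate controls were DMSO with full reaction for no effect and wells lacking NADH for full effect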
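System: Diaphorase enzyme from Clostridium kluyveri | Amount: Enzyme working solution with 0.14 U/mL diaphorase | Benchmarks: No-NADH positive control and DMSO neutral control | Signal: Fluorescence of resorufin formed from resazurin, Ex 544/Em 590 nm | Schedule: 16-min room-temperature incubation before reading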
Diaph act CS = counter-screen for diaphorase-based assays: diaphorase activators and chemical reducers. 190,000 tested, 0.005% active. AID 1229. activation factor at 20 µM. Diaphorase/resazurin coupled assay, resorufin fluorescence, 16 min; active compounds read high; 1 = vehicle wells, 0 = NADH-free wells;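 active means diaphorase activity raised at least twofold by the compound at 20 µM; inactive means activation factor below 2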
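Assay system: Purified diaphorase enzyme from Clostridium kluyveri | Amount: Enzyme 0.07 U/mL final | Dosing: Compound 20 µM once, DMSO 1% | Timing: 16 min reaction at room temperature | Detection: Fluorescence, excitation 544 nm and emission 590 nm | Evaluation: Higher resorufin formation from activation or reduction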
ROMK mod = modulators of human ROMK potassium channel. Tet-inducible ROMK, thallium flux fluorescence; actives lie on both sides. B-score at 10 µM. P48048. AID 1918. 130,000 tested, 2% active;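 active means signal ratio slope over the read window, or its plate-corrected B-score, at least 3 SD from the plate mean, either direction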;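 further: B-score of the F/F0 ratio slope over 7 to 12 s after thallium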
WT yeast gro inh = growth inhibition of WT yeast, mitochondrial fusion screen; inhibition, % at 10 µM; 190,000 tested, 2.1% active; mitochondrial fusion phenotypic screen, WT strain; AID 1362; in the data active means inhibition above about 58%; tested in S. cerevisiae
KCC2 mod = modulates chloride dependent transport by human KCC2. Q9H2X9. KCC2 cells, thallium flux FluoZin-2 fluorescence. B-score of Tl+ flux slope (higher = more flux/activation; lower = inhibition) at 10 µM. 190,000 tested, 2.2% active;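 active means thallium flux slope and its plate-corrected score both differing from the plate sample mean at a set confidence after two filtering rounds, in either direction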;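 further: slope of fluorescence scaled to starting intensity during 10 to 20 s after thallium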
Active calls of the source: *.

CC(C)Cn1c(N)c(C(=O)CSc2cc(Cl)ccc2Cl)c(=O)n(C)c1=O was read as L major viab 5, Diaph inh CS 15, Diaph act CS 0.9, ROMK mod -0.21, WT yeast gro inh 5 and KCC2 mod -0.91.
`Cc1ccccc1OCCCSc1nc2ccccc2[nH]1` gave L major viab 7, Diaph inh CS 18, Diaph act CS 0.8, ROMK mod -0.55, WT yeast gro inh 62* and KCC2 mod -1.8.
CCCCOc1ccc(C(CC(=O)NC)C(=O)O)cc1 (stereo not given) was read as L major viab 1, Diaph inh CS -2, Diaph act CS 1, ROMK mod 0.35, WT yeast gro inh -8 and KCC2 mod 0.061.
COc1cc(/C=N/Nc2nc(Nc3ccc(C)cc3)nc(-n3nc(C)cc3C)n2)cc(OC)c1OC was read as L major viab 100*, Diaph inh CS -16, Diaph act CS 1.2, WT yeast gro inh 10 and KCC2 mod -0.99.
`CCc1cc(=O)oc2cc(OCC(=O)N3CCc4ccccc43)ccc12` gave Diaph inh CS 19 and Diaph act CS 0.8.
Screening CCOC(=O)CCc1c(C)nc(SCCN2CCCC2)c(C#N)c1C returned L major viab 81*, Diaph inh CS 4, Diaph act CS 1, WT yeast gro inh 9 and KCC2 mod 0.16.
`CN(c1ccc([N+](=O)[O-])cc1/C=N/NC(=O)COc1ccccc1)C1CCCCC1` gave L major viab 91*, Diaph inh CS 12, Diaph act CS 0.9, ROMK mod 0.79, WT yeast gro inh 20 and KCC2 mod -0.19.
For CC(CCc1ccccc1)NC(=O)CN1CCN(c2ccc(O)cc2)CC1 (stereo not given) the results were L major viab 64*, Diaph inh CS 38, Diaph act CS 0.6, ROMK mod 0.15, WT yeast gro inh -11 and KCC2 mod -0.45.
`COc1ccc(CC(NC(C)=O)C(=O)NC2CCN(C(=O)c3ccc([N+](=O)[O-])cc3)CC2)cc1OC` (stereo not given) gave KCC2 mod 1.
For COc1ccc(CNC(=O)C(OC(=O)c2nsc(Cl)c2Cl)C(C)C)cc1 (stereo not given) the results were L major viab -9, Diaph inh CS 18, Diaph act CS 0.8, ROMK mod -0.0045, WT yeast gro inh -13 and KCC2 mod -2.
For Cc1oc(-c2cc(F)ccc2F)nc1CN1CCN(C)C(=O)[C@@H]1C the results were L major viab 2, Diaph inh CS 10, Diaph act CS 0.9, ROMK mod -0.076, WT yeast gro inh 0 and KCC2 mod 0.68.
`O=C1CCC(=O)N1c1ccc(NCc2ccccc2Cl)c([N+](=O)[O-])c1` gave L major viab 67*, Diaph inh CS 28, Diaph act CS 0.7, ROMK mod 0.42, WT yeast gro inh -13 and KCC2 mod 0.14.
Screening COc1ccc(NC(=O)C2CC2)cc1-n1cnnn1 returned L major viab -8, Diaph inh CS 9, Diaph act CS 0.9, WT yeast gro inh 3 and KCC2 mod 0.088.
For CN1CCN(C2=CC(=O)OC23CCCCC3)CC1 the results were L major viab -5, Diaph inh CS -4, Diaph act CS 1, ROMK mod 0.73, WT yeast gro inh -7 and KCC2 mod -0.23.
`CCc1ccc(C(=O)NNC(=O)OC)cc1` gave L major viab 1, Diaph inh CS 8, Diaph act CS 0.9, WT yeast gro inh -1 and KCC2 mod 0.83.
`C=CCn1c(SCC(=O)Nc2cccc(C(=O)OC)c2)nnc1C(C)NC(=O)c1cccs1` (stereo not given) gave L major viab -1, Diaph inh CS 19, Diaph act CS 0.8 and WT yeast gro inh 83*.
`c1csc(C2Nc3cccc4cccc(c34)N2)c1` gave L major viab 8, Diaph inh CS 62*, Diaph act CS 0.4, WT yeast gro inh 20 and KCC2 mod -0.36.
